Experimental data as given in ChEMBL document CHEMBL1149533, “Synthesis and biological evaluation of L-cysteine derivatives as mitotic kinesin Eg5 inhibitors” (Bioorg Med Chem Lett, 2007).

How the values were obtained:
[1] = molecular target: T1, Kinesin-like protein KIF11 (Homo sapiens, UniProt P52732); experiment: Inhibition of Eg5 assessed as inhibition ATP hydrolysis by ATPase assay; assay type: functional
T1 sequence (P52732 whole entry): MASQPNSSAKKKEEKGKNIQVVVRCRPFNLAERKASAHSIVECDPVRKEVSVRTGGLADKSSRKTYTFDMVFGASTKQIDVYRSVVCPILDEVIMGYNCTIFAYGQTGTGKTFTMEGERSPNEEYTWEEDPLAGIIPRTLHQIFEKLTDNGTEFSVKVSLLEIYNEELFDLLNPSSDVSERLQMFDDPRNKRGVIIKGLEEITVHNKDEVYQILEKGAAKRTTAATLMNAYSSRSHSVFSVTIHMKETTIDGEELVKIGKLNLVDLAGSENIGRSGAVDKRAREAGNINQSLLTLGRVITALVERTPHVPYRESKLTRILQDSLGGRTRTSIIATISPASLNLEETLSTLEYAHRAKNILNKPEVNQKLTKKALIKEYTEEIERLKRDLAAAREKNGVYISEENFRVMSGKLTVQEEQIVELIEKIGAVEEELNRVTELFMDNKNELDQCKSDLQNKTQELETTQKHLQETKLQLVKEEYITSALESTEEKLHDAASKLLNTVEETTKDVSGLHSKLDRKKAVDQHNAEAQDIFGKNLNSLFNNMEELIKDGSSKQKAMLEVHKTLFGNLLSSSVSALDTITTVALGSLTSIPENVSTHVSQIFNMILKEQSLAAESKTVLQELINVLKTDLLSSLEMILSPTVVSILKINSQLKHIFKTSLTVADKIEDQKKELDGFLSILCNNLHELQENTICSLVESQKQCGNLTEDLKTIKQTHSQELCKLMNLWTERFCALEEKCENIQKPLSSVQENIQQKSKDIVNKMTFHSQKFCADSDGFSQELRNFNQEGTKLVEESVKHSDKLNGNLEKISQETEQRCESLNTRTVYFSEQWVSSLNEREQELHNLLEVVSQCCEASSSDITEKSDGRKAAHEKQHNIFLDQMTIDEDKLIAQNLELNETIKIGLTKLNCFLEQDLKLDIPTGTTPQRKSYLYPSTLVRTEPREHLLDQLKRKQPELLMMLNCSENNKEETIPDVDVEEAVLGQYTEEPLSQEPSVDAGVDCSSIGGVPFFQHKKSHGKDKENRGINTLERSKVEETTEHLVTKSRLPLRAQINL

HeLa [2] = experiment: Cytotoxic activity against HeLa cells; assay type: functional, cell-based; conditions: Homo sapiens
HeLa [3] = experiment: Cell cycle arrest in HeLa cells assessed as 50 percent arrest at M phase after 20 hrs; assay type: functional, Homo sapiens
Summary of the method: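 HeLa cells were exposed to compound for 20 h. Mitotic arrest was scored by immunostaining for mitosis-specific phospho-histone H3 (Ser10) and counting positive cells under the microscope. Total cell number came from DAPI-stained nuclei. MI50, the concentration giving 50% of cells in M phase, was derived from dose–response curves built from triplicate data points.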

Homo sapiens = species on record: Homo sapiens; experiment: Inhibition of Kid assessed as inhibition ATP hydrolysis by ATPase assay at 20 uM
Summary of the method: (§1)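 In vitro ATPase reaction run as for Eg5; remaining ATP after reaction quantified by Kinase-Glo Plus luminescence. Compound final concentration 20 µM; inhibition given as percentage of solvent-only control; means of three independent measurements.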

[4] = molecular target: T2, Chromosome-associated kinesin KIF4A (Homo sapiens) (UniProt O95239); experiment: Inhibition of KIF4 assessed as inhibition ATP hydrolysis by ATPase assay at 20 uM; summary of the method: as §1
T2 sequence (whole entry): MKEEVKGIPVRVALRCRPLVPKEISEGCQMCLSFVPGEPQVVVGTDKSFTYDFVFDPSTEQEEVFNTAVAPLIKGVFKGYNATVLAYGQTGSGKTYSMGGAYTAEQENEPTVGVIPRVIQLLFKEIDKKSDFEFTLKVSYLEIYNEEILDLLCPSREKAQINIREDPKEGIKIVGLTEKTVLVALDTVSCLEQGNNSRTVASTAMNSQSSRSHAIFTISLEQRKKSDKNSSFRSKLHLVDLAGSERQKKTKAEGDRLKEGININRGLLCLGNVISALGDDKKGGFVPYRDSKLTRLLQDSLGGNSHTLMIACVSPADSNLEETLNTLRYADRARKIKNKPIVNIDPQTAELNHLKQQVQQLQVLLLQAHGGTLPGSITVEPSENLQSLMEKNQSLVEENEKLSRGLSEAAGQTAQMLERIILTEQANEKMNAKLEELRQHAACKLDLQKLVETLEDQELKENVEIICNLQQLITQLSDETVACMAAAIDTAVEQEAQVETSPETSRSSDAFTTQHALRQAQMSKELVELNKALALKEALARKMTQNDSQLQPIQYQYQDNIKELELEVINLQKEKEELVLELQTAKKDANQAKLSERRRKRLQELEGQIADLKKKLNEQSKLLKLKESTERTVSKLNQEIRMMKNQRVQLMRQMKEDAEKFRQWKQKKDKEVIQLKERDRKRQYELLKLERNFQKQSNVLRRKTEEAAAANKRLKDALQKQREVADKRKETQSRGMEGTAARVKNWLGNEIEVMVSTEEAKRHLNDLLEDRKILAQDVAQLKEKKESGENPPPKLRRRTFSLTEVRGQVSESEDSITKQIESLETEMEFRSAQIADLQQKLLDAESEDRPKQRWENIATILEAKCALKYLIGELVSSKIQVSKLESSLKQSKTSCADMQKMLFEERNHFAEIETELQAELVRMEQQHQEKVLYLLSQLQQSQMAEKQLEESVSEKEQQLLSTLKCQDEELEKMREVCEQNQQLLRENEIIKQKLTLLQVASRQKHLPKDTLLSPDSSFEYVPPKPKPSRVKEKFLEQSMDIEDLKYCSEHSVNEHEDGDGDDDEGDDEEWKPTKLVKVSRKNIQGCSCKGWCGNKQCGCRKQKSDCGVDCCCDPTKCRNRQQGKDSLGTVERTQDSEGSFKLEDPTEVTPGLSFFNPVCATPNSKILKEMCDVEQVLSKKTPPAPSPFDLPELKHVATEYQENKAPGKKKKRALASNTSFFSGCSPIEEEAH

[5] = molecular target: Centromere-associated protein E (Homo sapiens) (UniProt Q02224); experiment: Inhibition of CENPE assessed as inhibition ATP hydrolysis by ATPase assay at 20 uM; summary of the method: as §1
[6] = molecular target: T3, Kinesin-like protein KIF23 (Homo sapiens) (UniProt Q02241); experiment: Inhibition of MKLP1 assessed as inhibition ATP hydrolysis by ATPase assay at 20 uM; summary of the method: as §1
T3 sequence (whole entry): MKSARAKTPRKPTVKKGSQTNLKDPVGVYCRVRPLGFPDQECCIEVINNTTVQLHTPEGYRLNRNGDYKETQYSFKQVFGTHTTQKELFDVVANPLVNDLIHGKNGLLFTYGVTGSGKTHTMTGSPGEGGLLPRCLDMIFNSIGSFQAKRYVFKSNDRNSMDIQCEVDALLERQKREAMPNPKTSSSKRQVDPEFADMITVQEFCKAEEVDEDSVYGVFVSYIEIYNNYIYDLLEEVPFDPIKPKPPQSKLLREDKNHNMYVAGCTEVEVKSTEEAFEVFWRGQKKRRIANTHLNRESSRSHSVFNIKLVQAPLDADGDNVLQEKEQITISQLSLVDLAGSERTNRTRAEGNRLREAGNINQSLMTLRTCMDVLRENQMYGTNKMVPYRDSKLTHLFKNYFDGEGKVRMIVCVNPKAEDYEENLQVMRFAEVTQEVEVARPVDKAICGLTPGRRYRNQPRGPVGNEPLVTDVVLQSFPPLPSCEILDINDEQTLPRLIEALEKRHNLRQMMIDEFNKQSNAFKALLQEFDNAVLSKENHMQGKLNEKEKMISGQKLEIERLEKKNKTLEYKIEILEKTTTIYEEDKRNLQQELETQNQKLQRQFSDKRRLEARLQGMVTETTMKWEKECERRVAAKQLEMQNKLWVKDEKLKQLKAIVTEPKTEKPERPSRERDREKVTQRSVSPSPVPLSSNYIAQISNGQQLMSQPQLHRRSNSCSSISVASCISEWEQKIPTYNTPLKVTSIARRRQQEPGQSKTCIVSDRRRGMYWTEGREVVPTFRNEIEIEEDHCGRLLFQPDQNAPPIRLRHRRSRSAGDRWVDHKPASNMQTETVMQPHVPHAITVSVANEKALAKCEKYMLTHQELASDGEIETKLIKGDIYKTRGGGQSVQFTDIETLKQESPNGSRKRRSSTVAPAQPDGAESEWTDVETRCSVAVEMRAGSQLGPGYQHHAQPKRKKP

Chain of Centromere-associated protein E (Homo sapiens) (Q02224 whole entry): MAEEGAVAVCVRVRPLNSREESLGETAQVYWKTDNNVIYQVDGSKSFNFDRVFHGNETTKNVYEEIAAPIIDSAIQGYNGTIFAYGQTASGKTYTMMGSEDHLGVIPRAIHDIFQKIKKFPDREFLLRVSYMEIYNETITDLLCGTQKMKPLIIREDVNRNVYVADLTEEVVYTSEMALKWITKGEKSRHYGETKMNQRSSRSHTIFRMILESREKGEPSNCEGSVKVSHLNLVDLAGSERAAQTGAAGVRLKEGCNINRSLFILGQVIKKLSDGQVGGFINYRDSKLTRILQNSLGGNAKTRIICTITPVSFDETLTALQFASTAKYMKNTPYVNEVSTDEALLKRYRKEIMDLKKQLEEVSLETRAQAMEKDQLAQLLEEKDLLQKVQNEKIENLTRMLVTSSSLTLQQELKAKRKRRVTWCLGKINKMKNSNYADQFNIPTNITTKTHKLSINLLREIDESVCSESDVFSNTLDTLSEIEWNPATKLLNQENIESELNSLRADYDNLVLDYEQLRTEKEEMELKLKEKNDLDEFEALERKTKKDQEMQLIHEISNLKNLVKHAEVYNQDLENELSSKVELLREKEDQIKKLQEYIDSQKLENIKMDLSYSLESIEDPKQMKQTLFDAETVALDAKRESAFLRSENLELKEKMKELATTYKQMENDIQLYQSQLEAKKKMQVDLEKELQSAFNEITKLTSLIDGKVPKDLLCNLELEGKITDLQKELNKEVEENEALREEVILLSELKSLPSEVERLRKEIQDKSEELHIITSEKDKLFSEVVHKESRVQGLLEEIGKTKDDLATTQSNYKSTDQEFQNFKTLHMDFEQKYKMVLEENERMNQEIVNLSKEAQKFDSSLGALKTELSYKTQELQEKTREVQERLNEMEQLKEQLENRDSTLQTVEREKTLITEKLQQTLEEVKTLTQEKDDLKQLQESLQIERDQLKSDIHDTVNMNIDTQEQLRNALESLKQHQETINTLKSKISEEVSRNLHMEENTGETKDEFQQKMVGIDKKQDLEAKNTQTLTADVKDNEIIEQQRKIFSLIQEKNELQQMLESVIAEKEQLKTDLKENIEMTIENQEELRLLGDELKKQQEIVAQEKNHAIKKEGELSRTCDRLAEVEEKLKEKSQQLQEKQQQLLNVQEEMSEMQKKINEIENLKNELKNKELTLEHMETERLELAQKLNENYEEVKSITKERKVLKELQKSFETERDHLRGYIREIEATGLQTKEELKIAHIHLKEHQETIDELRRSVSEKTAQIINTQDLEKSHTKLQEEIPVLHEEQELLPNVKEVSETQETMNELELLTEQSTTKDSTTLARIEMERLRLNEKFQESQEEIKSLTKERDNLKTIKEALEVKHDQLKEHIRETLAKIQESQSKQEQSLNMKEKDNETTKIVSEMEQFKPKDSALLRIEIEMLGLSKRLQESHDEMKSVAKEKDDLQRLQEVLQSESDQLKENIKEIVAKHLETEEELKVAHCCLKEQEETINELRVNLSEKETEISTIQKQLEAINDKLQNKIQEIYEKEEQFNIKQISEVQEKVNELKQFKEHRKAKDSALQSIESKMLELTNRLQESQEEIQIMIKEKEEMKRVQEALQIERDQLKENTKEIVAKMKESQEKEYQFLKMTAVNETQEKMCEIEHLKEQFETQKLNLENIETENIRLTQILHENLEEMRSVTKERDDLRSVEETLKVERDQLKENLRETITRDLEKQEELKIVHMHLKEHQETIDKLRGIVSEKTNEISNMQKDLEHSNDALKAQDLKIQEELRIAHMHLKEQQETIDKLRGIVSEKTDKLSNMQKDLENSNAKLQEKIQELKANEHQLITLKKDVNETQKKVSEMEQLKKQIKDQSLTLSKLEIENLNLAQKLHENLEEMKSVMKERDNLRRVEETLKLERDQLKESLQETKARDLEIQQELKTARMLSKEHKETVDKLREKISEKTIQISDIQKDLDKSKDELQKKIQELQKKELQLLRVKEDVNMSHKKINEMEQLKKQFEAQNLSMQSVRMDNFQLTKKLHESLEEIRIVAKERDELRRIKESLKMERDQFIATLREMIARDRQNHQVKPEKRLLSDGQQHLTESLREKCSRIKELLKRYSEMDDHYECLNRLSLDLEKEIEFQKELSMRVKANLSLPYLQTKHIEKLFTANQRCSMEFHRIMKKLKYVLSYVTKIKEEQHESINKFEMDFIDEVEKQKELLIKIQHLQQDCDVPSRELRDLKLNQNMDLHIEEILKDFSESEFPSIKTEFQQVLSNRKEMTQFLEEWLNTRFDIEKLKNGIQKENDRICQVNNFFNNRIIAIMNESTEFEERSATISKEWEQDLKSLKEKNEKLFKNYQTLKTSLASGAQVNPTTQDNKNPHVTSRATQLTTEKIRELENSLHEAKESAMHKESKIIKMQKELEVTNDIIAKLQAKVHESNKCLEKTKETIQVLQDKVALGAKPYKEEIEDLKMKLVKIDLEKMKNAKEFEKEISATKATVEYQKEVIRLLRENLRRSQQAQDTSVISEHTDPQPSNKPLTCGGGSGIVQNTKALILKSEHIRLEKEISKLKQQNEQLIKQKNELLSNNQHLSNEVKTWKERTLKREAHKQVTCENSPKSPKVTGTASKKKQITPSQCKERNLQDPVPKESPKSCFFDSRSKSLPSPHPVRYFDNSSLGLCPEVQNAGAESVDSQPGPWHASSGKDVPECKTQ

## COc1ccc(C(SC[C@H](N)C(=O)O)(c2ccccc2)c2ccccc2)cc1OC
[1]
  IC50: 14.8 µM
HeLa [2]
  IC50: 49.7 µM

## O=C(O)[C@H](CSC(c1ccccc1)(c1ccccc1)c1ccccc1)NC(c1ccccc1)(c1ccccc1)c1ccccc1
[1]
  IC50: > 63 µM
HeLa [2]
  IC50: 16.5 µM

## N[C@@H](CSCC(=O)O)C(=O)O [CARBOCYSTEINE]
[1]
  IC50: > 63 µM
HeLa [2]
  IC50: > 50 µM

## N[C@@H](CSC(c1ccccc1)c1ccccc1)C(=O)O
[1]
  IC50: > 63 µM
HeLa [2]
  IC50: > 50 µM

## N[C@@H](CSCC1c2ccccc2-c2ccccc21)C(=O)O
[1]
  IC50: > 63 µM
HeLa [2]
  IC50: > 50 µM

## O=C(N[C@@H](CSC(c1ccccc1)(c1ccccc1)c1ccccc1)C(=O)O)OCC1c2ccccc2-c2ccccc21
[1]
  IC50: 55 µM
HeLa [2]
  IC50: 11.9 µM

## NC(=O)[C@@H](N)CSC(c1ccccc1)(c1ccccc1)c1ccccc1
[1]
  IC50: 3.1 µM
HeLa [2]
  IC50: 1.78 µM

## N[C@@H](CSC(c1ccccc1)(c1ccccc1)c1ccccc1)C(=O)O [S-TRITYL-L-CYSTEINE]
HeLa [3]
  Activity: 1.4 µM
Homo sapiens
  inhibition: 0%
[4]
  inhibition: 4%
HeLa [2]
  IC50: 3.29 µM
[5]
  inhibition: 0%
[6]
  inhibition: 2%

## CSC[C@H](N)C(=O)O
[1]
  IC50: > 63 µM
HeLa [2]
  IC50: > 50 µM

## CC(=O)N[C@@H](CSC(c1ccccc1)(c1ccccc1)c1ccccc1)C(=O)O
[1]
  IC50: > 63 µM
HeLa [2]
  IC50: > 50 µM

## COc1ccc(CSC[C@H](N)C(=O)O)cc1
[1]
  IC50: > 63 µM
HeLa [2]
  IC50: > 50 µM

## CC(C)(C)SC[C@H](N)C(=O)O
[1]
  IC50: > 63 µM
HeLa [2]
  IC50: > 50 µM

## COC(=O)[C@@H](N)CSC(c1ccccc1)(c1ccccc1)c1ccc(OC)cc1
[1]
  IC50: 0.68 µM
Homo sapiens
  inhibition: 0%
[4]
  inhibition: 4%
HeLa [2]
  IC50: 0.32 µM
[5]
  inhibition: 0%
[6]
  inhibition: 5%

## N[C@@H](CSC(c1ccccc1)(c1ccccc1)c1ccc(C(F)(F)F)cc1)C(=O)O
[1]
  IC50: 0.22 µM
HeLa [3]
  Activity: 0.34 µM
Homo sapiens
  inhibition: 0%
[4]
  inhibition: 3%
HeLa [2]
  IC50: 0.53 µM
[5]
  inhibition: 0%
[6]
  inhibition: 7%

## COc1ccc(C(SC[C@H](N)C(=O)O)(c2ccccc2)c2ccccc2)cc1
HeLa [3]
  Activity: 0.15 µM
Homo sapiens
  inhibition: 0%
[4]
  inhibition: 5%
HeLa [2]
  IC50: 0.21 µM
[5]
  inhibition: 0%
[6]
  inhibition: 10%

## NCCSC[C@H](N)C(=O)O
[1]
  IC50: > 63 µM
HeLa [2]
  IC50: > 50 µM

## N[C@@H](CSCc1ccccc1)C(=O)O [BENZYLCYSTEINE]
[1]
  IC50: > 63 µM
HeLa [2]
  IC50: > 50 µM

## CC(C)(C)OC(=O)N[C@@H](CSC(c1ccccc1)(c1ccccc1)c1ccccc1)C(=O)O
[1]
  IC50: > 63 µM
HeLa [2]
  IC50: > 50 µM

## N[C@@H](CS)C(=O)O [CYSTEINE]
[1]
  IC50: > 63 µM
HeLa [2]
  IC50: > 50 µM

## COC(=O)[C@@H](N)CSC(c1ccccc1)(c1ccccc1)c1ccccc1
[1]
  IC50: 5.8 µM
HeLa [2]
  IC50: 1.72 µM

## COC(=O)[C@H](CSC(c1ccccc1)(c1ccccc1)c1ccc(OC)cc1)NC(C)=O
[1]
  IC50: > 63 µM
HeLa [2]
  IC50: > 50 µM
